In ChEMBL document CHEMBL4321862, “Application of Bivalent Bioisostere Concept on Design and Discovery of Potent Opioid Receptor Modulators” (J Med Chem, 2019):
Calls of active or inactive are those of the source.

Columns and labels:
[1] = biological target: Kappa-type opioid receptor (Mus musculus, UniProt P33534); experiment: Displacement of [3H]-[…] from mouse kappa opioid receptor expressed in CHO cells incubated for […] by competitive radioligand binding assay; assay type: cell-based
[2] = biological target: Mu-type opioid receptor (Mus musculus) (UniProt P42866); experiment: Agonist activity at recombinant mouse mu opioid receptor expressed in CHO cell membrane assessed as [35]-GTPgammaS binding incubated for […] by scintillation counting method relative to DAMGO
Mus musculus [3] = experiment: Inhibition of morphine-induced antinociceptive activity in Swiss Webster mouse assessed as decrease in latency to tail withdrawal at 10 mg/kg, sc administered 5 mins before morphine stimulation observed for 20 mins by warm water tail withdrawal assay; assay type: functional, organism-based
Outline: (§1)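 Male Swiss Webster mice, n ≥ 5, baseline latency 2–4 s. Test compound given s.c. 5 min before morphine 10 mg/kg. Tail immersion at 56 ± 0.1 °C 20 min after morphine, 10 s cutoff, %MPE per mouse.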

Mus musculus [4] = experiment: Inhibition of morphine-induced antinociceptive activity in subcutaneously dosed Swiss Webster mouse assessed as decrease in latency to tail withdrawal administered 5 mins before morphine stimulation observed for 20 mins by warm water tail withdrawal assay; assay type: functional; outline: as §1
[5] = biological target: Mu-type opioid receptor (Mus musculus) (UniProt P42866); experiment: Agonist activity at mouse mu opioid receptor expressed in CHO cells cotransfected with Galphaqi5 assessed as intracellular calcium level preincubated for 60 mins in Fluo4AM solution followed by compound addition by Fluo4AM dye based assay; assay type: functional, cell-based
[6] = biological target: Mu-type opioid receptor (Mus musculus) (UniProt P42866); experiment: (§2) Agonist activity at mouse mu opioid receptor expressed in CHO cells assessed as inhibition of forskolin-induced cAMP formation incubated for 8 min followed by forskolin stimulation by ELISA; assay type: functional, cell-based
Outline: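 mMOR-CHO cells grown to confluency, pre-incubated 30 min at 37°C with 1 mM IBMX, 200 μM Ro 20-1724, bovine serum albumin and 20 mM HEPES (pH 7.2-7.5). Ligand then added with 10 μM forskolin for 8 min at 37°C. Media removed, cells rinsed with PBS, cAMP measured by ELISA. DMEM/F12 used as solvent throughout.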

[7] = Toxicity in placebo-pelleted Swiss Webster mouse assessed as wet dog shakes at 20 mg/kg, sc observed after 20 mins; assay type: organism-based; conditions: in vivo
Outline: (§3)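 Male Swiss Webster mice, n = 5, placebo-pelleted. Tested 72 h after implantation, following 30 min chamber habituation. Compound given s.c.; wet-dog shakes, escape jumps and paw tremors counted over 20 min.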

[8] = Toxicity in placebo-pelleted Swiss Webster mouse assessed as escape jumps at 20 mg/kg, sc observed after 20 mins; assay type: organism-based; conditions: in vivo; outline: as §3
[9] = Toxicity in placebo-pelleted Swiss Webster mouse assessed as paw tremors at 20 mg/kg, sc observed after 20 mins; assay type: organism-based; conditions: in vivo; outline: as §3
Mus musculus [10] = experiment: Inhibition of opioid-withdrawal symptom in morphine-pelleted Swiss Webster mouse assessed as reduction in wet dog shakes at 1 mg/kg, sc observed after 20 mins; assay type: functional, organism-based
Outline: (§4)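 Male Swiss Webster mice, n = 5, implanted with 75 mg morphine pellet at base of neck. After 72 h, 30 min habituation in observation chamber, then test compound s.c. Wet-dog shakes, escape jumps and paw tremors counted over 20 min.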

Mus musculus [11] = experiment: Inhibition of opioid-withdrawal symptom in morphine-pelleted Swiss Webster mouse assessed as reduction in escape jumps at 1 mg/kg, sc observed after 20 mins; assay type: functional, organism-based; outline: as §4
Mus musculus [12] = experiment: Inhibition of opioid-withdrawal symptom in morphine-pelleted Swiss Webster mouse assessed as reduction in paw tremors at 1 mg/kg, sc observed after 20 mins; assay type: functional, organism-based; outline: as §4
Mus musculus [13] = experiment: Inhibition of opioid-withdrawal symptom in morphine-pelleted Swiss Webster mouse assessed as reduction in wet dog shakes at 50 mg/kg, sc observed after 20 mins; assay type: functional, organism-based; outline: as §4
Mus musculus [14] = experiment: Inhibition of opioid-withdrawal symptom in morphine-pelleted Swiss Webster mouse assessed as reduction in escape jumps at 50 mg/kg, sc observed after 20 mins; assay type: functional, organism-based; outline: as §4
Mus musculus [15] = experiment: Inhibition of opioid-withdrawal symptom in morphine-pelleted Swiss Webster mouse assessed as reduction in paw tremors at 50 mg/kg, sc observed after 20 mins; assay type: functional, organism-based; outline: as §4
Mu-type opioid receptor [16] = biological target: T1, Mu-type opioid receptor (Mus musculus, UniProt P42866); experiment: as §2; assay type: functional, cell-based
Mu-type opioid receptor [17] = biological target: T1, Mu-type opioid receptor; experiment: Displacement of [3H]-Naloxone from mouse mu opioid receptor expressed in CHO cells incubated for […] by competitive radioligand binding assay; assay type: cell-based
[18] = biological target: Delta-type opioid receptor (Homo sapiens, UniProt P41143); experiment: Displacement of [3H]-[…] from human delta opioid receptor expressed in CHO cells incubated for […] by competitive radioligand binding assay; assay type: cell-based
[19] = Selectivity index, ratio of Ki for mouse kappa opioid receptor expressed in CHO cells to Ki for mouse mu opioid receptor expressed in CHO cells
[20] = Selectivity index, ratio of Ki for human delta opioid receptor expressed in CHO cells to Ki for mouse mu opioid receptor expressed in CHO cells
Mu-type opioid receptor [21] = biological target: T1, Mu-type opioid receptor; experiment: Agonist activity at recombinant mouse mu opioid receptor expressed in CHO cell membrane assessed as [35]-GTPgammaS binding incubated for […] by scintillation counting method
Mu-type opioid receptor [22] = biological target: T1, Mu-type opioid receptor; experiment: Antagonist activity at mouse mu opioid receptor expressed in CHO cells cotransfected with Galphaqi5 assessed as inhibition of DAMGO-induced increase in intracellular calcium concentration preincubated for 60 mins in Fluo4AM solution followed by compound addition and further incubated for 15 mins followed by DAMGO stimulation by Fluo4AM dye based assay; assay type: functional, cell-based
Outline: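 Gαqi5-transfected mMOR-CHO cells loaded 60 min with Fluo-4 AM/probenecid. Triplicate per concentration, at least three repeats, mean ± SEM. Naltrexone as control. IC50 by non-linear regression.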

Mus musculus [23] = experiment: Inhibition of opioid-withdrawal symptom in morphine-pelleted Swiss Webster mouse assessed as reduction in wet dog shakes at 8 mg/kg, sc observed after 20 mins; assay type: functional, organism-based; outline: as §4
Mus musculus [24] = experiment: Inhibition of opioid-withdrawal symptom in morphine-pelleted Swiss Webster mouse assessed as reduction in escape jumps at 8 mg/kg, sc observed after 20 mins; assay type: functional, organism-based; outline: as §4
Mus musculus [25] = experiment: Inhibition of opioid-withdrawal symptom in morphine-pelleted Swiss Webster mouse assessed as reduction in paw tremors at 8 mg/kg, sc observed after 20 mins; assay type: functional, organism-based; outline: as §4
[26] = biological target: Delta-type opioid receptor (Mus musculus, UniProt P32300); experiment: Displacement of [3H]-diprenorphine from mouse delta opioid receptor expressed in CHO cells incubated for […] by competitive radioligand binding assay; assay type: cell-based

| SMILES | Ki [1] [nM] | Emax [2] [%] | inhibition (Mus musculus [3]) | AD50 (Mus musculus [4]) [mg/kg] | Activity [5] | Emax [6] [%] | inhibition (Mus musculus [10]) | inhibition (Mus musculus [11]) | inhibition (Mus musculus [12]) | Ki (Mu-type opioid receptor [17]) [nM] | Ki [18] [nM] | Ratio Ki [19] | Ratio Ki [20] | EC50 (Mu-type opioid receptor [21]) [nM] | IC50 (Mu-type opioid receptor [22]) [nM] | also measured |
| --- | --- | --- | --- | --- | --- | --- | --- | --- | --- | --- | --- | --- | --- | --- | --- | --- |
| Cl.O=C(N[C@@H]1CC[C@@]2(O)[C@H]3Cc4ccc(O)c5c4[C@@]2(CCN3CC2CC2)[C@H]1O5)c1cccc2ccoc12 | 0.81 | 27.3 | Active | 0.18 | inactive | 35.7 | Active | Active | Active | – | – | – | – | – | – | Activity [7]: Non-Toxic; Activity [8]: Non-Toxic; Activity [9]: Non-Toxic; inhibition (Mus musculus [13]): Active; inhibition (Mus musculus [14]): Active; inhibition (Mus musculus [15]): Active |
| Cl.O=C(N[C@H]1CC[C@@]2(O)[C@H]3Cc4ccc(O)c5c4[C@@]2(CCN3CC2CC2)[C@H]1O5)c1cccc2occc12 | 4.98 | 10 | Active | 0.29 | inactive | 18.9 | Active | Active | Active | 0.26 | 16.9 | 19.2 | 65 | 0.77 | 50.7 | EC50 (Mu-type opioid receptor [16]; read-out: EC50): 80 nM |
| Cl.O=C(N[C@H]1CC[C@@]2(O)[C@H]3Cc4ccc(O)c5c4[C@@]2(CCN3CC2CC2)[C@H]1O5)c1cccc2ccsc12 | 2.65 | – | Active | 0.29 | – | – | Active | Active | Active | 0.31 | 8.35 | 8.5 | 26.9 | 6.21 | 566 | EC50 (Mu-type opioid receptor [16]; cho): Not Active; inhibition (Mus musculus [23]): Active; inhibition (Mus musculus [24]): Active; inhibition (Mus musculus [25]): Active |
| Cl.O=C(N[C@H]1CC[C@@]2(O)[C@H]3Cc4ccc(O)c5c4[C@@]2(CCN3CC2CC2)[C@H]1O5)c1cccc2cc[nH]c12 | – | 19.1 | – | 2.07 | – | – | – | – | – | – | – | – | – | – | – | Ki [26]: 13.7 nM |
